Activity calls are given as the source filed them. The calls are words filed in the database; no cut-off is given here.

Assay [1] concerns G-361. As to the kind of experiment: Induction of apoptosis in human G361 cells assessed as decrease in Mcl-1 protein level at 300 nM after 24 hrs by immunoblotting analysis. It counts as functional, cell-based. The method, boiled down: (§1)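 Treated G361 cells harvested into Laemmli sample buffer. Proteins resolved by SDS-PAGE and blotted to nitrocellulose. Membranes blocked, probed overnight with specific primary antibodies, then peroxidase-conjugated secondaries. ECL detection by CCD camera. Actin served as loading control.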

The test system of assay [2] is MCF7. As to the kind of experiment: Cytotoxicity against human MCF7 cells assessed as growth inhibition after 72 hrs by calcein AM staining-based fluoroscence assay. The assay is classed as functional, cell-based. Conditions: MCF7, 72 h.
The subject of assay [3] is G-361. As to the kind of experiment: Induction of apoptosis in human G361 cells assessed as decrease in Mcl-1 at 300 nM after 24 hrs by immunoblotting analysis. It counts as functional, cell-based. The method in brief:
as §1
A general note: A western blot detects proteins with antibodies after separation by electrophoresis.

Assay [4] relates to K562. In words: Cytotoxicity against human K562 cells assessed as growth inhibition after 72 hrs by calcein AM staining-based fluoroscence assay. To be noted: K562, 72 h. It counts as functional, cell-based.
The test system of assay [5] is G-361. As to the kind of experiment: Induction of apoptosis in human G361 cells assessed as induction of caspase-7 clevage at 300 nM after 24 hrs by immunoblotting analysis. It counts as functional, cell-based. The method, boiled down:
as §1

Assay [6] deals with Cyclin-dependent kinase 2/cyclin E1 (Homo sapiens) (UniProt P24864+P24941). As to the kind of experiment: Ratio of roscovitine IC50 to compound IC50 for human recombinant CDK2/Cyclin E. It counts as protein-complex assay.
For assay [7], the target named is Cyclin-dependent kinase 2/cyclin E1 (Homo sapiens, UniProt P24941). In words: Inhibition of human recombinant CDK2/Cyclin E expressed in baculovirus infected sf9 cells using histone H1 as substrate.
Assay [8] relates to G-361. In words: Induction of apoptosis in human G361 cells assessed as caspase 3/7 activation using Ac-DEVD-AMC as substrate at 300 nM after 24 hrs by fluorimetry assay. It counts as functional, cell-based.
The subject of assay [9] is G-361. As to the kind of experiment: Induction of apoptosis in human G361 cells assessed as caspase 9 activation using Ac-DEHD-AMC as substrate at 300 nM after 24 hrs by fluorimetry assay. It counts as functional, cell-based. To be noted: in the assay text read “Ac-LEHD-AMC” for “Ac-DEHD-AMC”. The method, boiled down:
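G361 lysates were made in CHAPS extraction buffer, pH 7.4, clarified at 10000g, and protein-equalized. They were incubated 24 h with 100 μM Ac-LEHD-AMC in 100 mM HEPES pH 7.5, 0.5 mM EDTA, 20% glycerol, 5 mM DTT. AMC fluorescence read at 355/460 nm (ex/em).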

Assay [10] concerns the target CDK2/CDK4 (Homo sapiens) (UniProt P11802+P24941). In words: Inhibition of CDK2/4-mediated retinoblastoma protein phosphorylation at ser780 in human G361 cells at 300 nM after 24 hrs by immunoblotting analysis. It counts as cell-based. To be noted: G-361. The method in brief:
as §1

Assay [11] deals with G-361. As to the kind of experiment: Induction of apoptosis in human G361 cells assessed as induction of caspase-9 clevage at 300 nM after 24 hrs by immunoblotting analysis. The assay is classed as functional, cell-based. The method, boiled down: as §1
The test system of assay [12] is G-361. As to the kind of experiment: Induction of apoptosis in human G361 cells assessed as induction of caspase-3 clevage at 300 nM after 24 hrs by immunoblotting analysis. The assay is classed as functional, cell-based. The method, boiled down: as §1
The subject of assay [13] is HeLa. In words: Cytotoxicity against human HeLa cells assessed as growth inhibition after 72 hrs by calcein AM staining-based fluoroscence assay. The assay is classed as functional, cell-based.
Assay [14] relates to HOS. As to the kind of experiment: Cytotoxicity against human HOS cells assessed as growth inhibition after 72 hrs by calcein AM staining-based fluoroscence assay. It counts as functional, cell-based.
For assay [15], the target named is Cyclin-dependent kinase 9 (Homo sapiens) (UniProt P50750). As to the kind of experiment: Inhibition of CDK9-mediated RNA polymerase 2 phosphorylation at ser2 in human G361 cells at 300 nM after 24 hrs by immunoblotting analysis. It counts as cell-based. Conditions: G-361. The method in brief:
as §1

Assay [16] has as its system HCT-116. In words: Cytotoxicity against human HCT116 cells assessed as growth inhibition after 72 hrs by calcein AM staining-based fluoroscence assay. It counts as functional, cell-based. To be noted: HCT-116, 72 h.
For assay [17], the system named is G-361. As to the kind of experiment: Cytotoxicity against human G361 cells assessed as growth inhibition after 72 hrs by calcein AM staining-based fluoroscence assay. The assay is classed as functional, cell-based. Conditions: G-361, 72 h.
In assay [18] the test system is G-361. As to the kind of experiment: Induction of apoptosis in human G361 cells assessed as induction of PARP-1 clevage at 300 nM after 24 hrs by immunoblotting analysis. The assay is classed as functional, cell-based. The method in brief: as §1
Assay [19] deals with Cyclin-dependent kinase 1 (Homo sapiens, UniProt P06493). As to the kind of experiment: Inhibition of human recombinant CDK1.
Sequence of Cyclin-dependent kinase 1 (P06493 whole entry): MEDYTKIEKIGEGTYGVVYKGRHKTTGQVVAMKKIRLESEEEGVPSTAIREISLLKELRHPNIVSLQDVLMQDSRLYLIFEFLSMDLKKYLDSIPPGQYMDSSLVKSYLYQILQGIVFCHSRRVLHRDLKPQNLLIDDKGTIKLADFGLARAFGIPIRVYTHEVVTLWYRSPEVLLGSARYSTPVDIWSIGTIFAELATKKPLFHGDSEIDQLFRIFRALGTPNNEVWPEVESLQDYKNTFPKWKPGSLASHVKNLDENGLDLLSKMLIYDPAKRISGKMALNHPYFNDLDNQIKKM

Sequence of Cyclin-dependent kinase 9 (Homo sapiens) (P50750 whole entry): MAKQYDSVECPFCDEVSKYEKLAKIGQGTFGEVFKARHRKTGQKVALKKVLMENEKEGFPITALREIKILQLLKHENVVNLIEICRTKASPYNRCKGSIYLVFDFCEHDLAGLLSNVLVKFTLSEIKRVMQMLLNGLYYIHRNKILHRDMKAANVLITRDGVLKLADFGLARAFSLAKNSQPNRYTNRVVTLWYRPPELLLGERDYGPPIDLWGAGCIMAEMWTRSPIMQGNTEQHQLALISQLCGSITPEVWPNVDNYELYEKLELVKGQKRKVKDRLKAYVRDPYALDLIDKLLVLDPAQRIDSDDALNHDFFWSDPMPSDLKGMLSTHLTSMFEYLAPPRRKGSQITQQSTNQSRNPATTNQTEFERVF

As to `NC1CCC(Nc2nc(NCc3ccc(-c4ccoc4)nc3)c3ncn(C4CCCC4)c3n2)CC1` (stereo not given), the result in assay [1], in assay [3], in assay [5], in [8], in assay [9] and in assay [11] was Active. Besides, the result in [12] and in assay [18] was Active. Also, the IC50 (as a rule, the concentration at which inhibition is half-maximal) in assay [2] is 32 nM; in [4], 56 nM; in assay [7] it was 8 nM; in assay [13], 15 nM; in [14] it was 24 nM; in assay [16], 46 nM. Moreover, the IC50 in [17] is 97 nM. Also, the Ratio IC50 in assay [6] was determined as 20. Moreover, the inhibition result in assay [10] was “Active”. Besides, the “Inhibition of RNA polymerase II Ser2 phosphorylation (qualitative)” value (from here on “Inhibition … (qualitative)”) in assay [15] was “Active”.

Turning to `CC(C)(O)CNc1nc(NCc2ccc(-c3ccco3)cc2)c2ncn(C3CCCC3)c2n1`, the IC50 in assay [2] was 15300 nM; in assay [4], 16800 nM; in assay [19] it was more than 999 nM; in assay [7] it was 478 nM; in assay [13], 14800 nM; in [14], 21400 nM. Moreover, the results for the IC50 in assay [16] and in assay [17] were 16700 nM and 17400 nM, respectively.

Turning to `NC1CCC(Nc2nc(NCc3ccc(-c4ccccc4)nc3)c3ncn(C4CCCC4)c3n2)CC1` (stereo not given), the IC50 in assay [2] is 483 nM; in assay [19] it was 184 nM; in [7], 31 nM; in assay [13] it was 114 nM; in assay [14], 206 nM; in assay [16], 563 nM. Further, the IC50 in assay [17] was 895 nM.

With `NC1CCC(Nc2nc(NCc3cc(Cl)ccc3O)c3ncn(C4CCCC4)c3n2)CC1` (stereo not given), the half-maximal inhibitory concentration (IC50) in assay [2] is 430 nM; in [4], 690 nM; in [19], 23 nM; in assay [7] it was 8 nM; in assay [13], 750 nM; in assay [14], 490 nM. The IC50 was 350 nM in assay [16] and 390 nM in [17].

Turning to `NC1CCC(Nc2nc(NCc3ccc(-c4ccccc4O)cc3)c3ncn(C4CCCC4)c3n2)CC1` (stereo not given), the IC50 in [2] was 2910 nM; in [4], 2610 nM; in assay [19] it was 777 nM; in [7] it was 68 nM; in [13], 4180 nM; in assay [14] it was 1160 nM. Moreover, the results for the IC50 in assay [16] and in [17] were 4350 nM and 4150 nM, respectively.

In the case of `Nc1ccccc1CNc1nc(NC2CCC(N)CC2)nc2c1ncn2C1CCCC1` (stereo not given), the IC50 in [2] is 2330 nM; in [4] it was 4040 nM; in assay [19] it was 93 nM; in [7], 18 nM; in [13], 1030 nM; in assay [14], 2030 nM. Besides, the IC50 is 2300 nM in [16] and 2070 nM in [17].

As for `NC1CCC(Nc2nc(NCc3ccc(-c4cccs4)nc3)c3ncn(C4CCCC4)c3n2)CC1` (stereo not given), the outcome in assay [1], in assay [3], in [5], in assay [8], in assay [9] and in assay [11] was Active. The outcome in [12] and in assay [18] was Active. In addition, the half-inhibitory concentration (IC50) in assay [2] was 92 nM; in assay [4] it was 100 nM; in assay [7] it was 4 nM; in assay [13], 40 nM; in [14], 32 nM; in assay [16] it was 97 nM. Also, in assay [17], the IC50 was 150 nM. Moreover, the Ratio IC50 in assay [6] was 20. In assay [10], the inhibition result is “Active”. In assay [15], the “Inhibition … (qualitative)” value was “Active”.

Turning to `NC1CCC(Nc2nc(NCc3ccc(-c4ccco4)nc3)c3ncn(C4CCCC4)c3n2)CC1` (stereo not given), the result in [1], in assay [3], in assay [5], in [8], in [9] and in [11] was Active. In addition, the outcome in [12] and in [18] was Active. The IC50 in assay [2] was 33 nM; in assay [4] it was 67 nM; in [7], 10 nM; in assay [13], 30 nM; in assay [14] it was 44 nM; in assay [16], 86 nM. In addition, in [17], the IC50 is 97 nM. The inhibition result in assay [10] was “Active”. For the same molecule, in [15], the “Inhibition … (qualitative)” value is “Active”.

Consider `CC(C)(O)CNc1nc(NCc2ccc(-c3ccco3)nc2)c2ncn(C3CCCC3)c2n1`, for which the IC50 was 1300 nM in [2]; 1420 nM in assay [4]; 555 nM in assay [19]; 120 nM in [7]; 667 nM in assay [13]; 560 nM in [14]. For the same molecule, the IC50 in assay [16] is 1270 nM; in [17] it was 2100 nM.

The record behind these values is ChEMBL document CHEMBL2401709 (J Med Chem, 2013).
